Results of several laboratories.

| SMILES | cell line | read-out | method | tested at | time | measurement | result |
| --- | --- | --- | --- | --- | --- | --- | --- |
| COc1cc(NCC(=O)Nn2c(C)nc3ccc(Cl)cc3c2=O)cc(OC)c1OC | LoVo | cell growth or viability | LDH | 200 µg/mL | 24 h | viability | 59.5% |
| CCC1=C[C@@H]2CN(C1)Cc1c([nH]c3ccccc13)[C@@](C(=O)OC)(c1cc3c(cc1OC)N(C)[C@H]1[C@@](O)(C(=O)OC)[C@H](OC(C)=O)[C@]4(CC)C=CCN5CC[C@]31[C@@H]54)C2 | LLC-PK1 | cell growth or viability |  |  | 72 h | IC80 | 0.011 µM |
| C=CC(=O)N1CCC[C@@H](n2nc(-c3ccc(Oc4ccccc4)cc3)c3c(N)ncnc32)C1 | U2932 | cell growth or viability |  |  | 48 h | GI50 | 5 µM |
| COc1cccc(Oc2ccccc2NC(=O)CNC(=O)c2cccc3ccccc23)c1 | TK-10 | cell growth or viability | SRB |  | 48 h | GI50 | 1.58 µM |
| COc1ccc(-c2nc(NN=C3C(=O)Nc4ccc(Cl)cc43)c3ccccc3n2)cc1OC | HT-29 | cell growth or viability |  | 30 µM |  | inhibition | 5.3% |
| CC(C)(O)[C@H]1CC[C@H](Nc2ccc3ncc(-c4cccc(C(F)(F)F)c4)n3n2)CC1 | UMUC3 | colony formation |  |  |  | EC50 | 2.2 µM |
| COc1ccc2c(c1)C(=NNc1ncnc3cc(OC)c(OC)cc13)C(=O)N2 | HT-29 | cell growth or viability |  | 10 µM |  | inhibition | 20.9% |
| CC[C@@H]1C=CC(=O)O[C@@H]1C[C@@H](O)[C@H](C)[C@H](O)[C@@H](C)Cc1ccc(F)cc1 | A2780 | cell growth or viability | MTT |  | 48 h | GI50 | 0.0297 µM |
| CCc1ccc(/C=N/n2c(C)nc3ccc(C)cc3c2=O)s1 | LoVo | cell growth or viability | LDH | 200 µg/mL | 24 h | viability | 89.5% |
| COc1cc([C@@H]2c3cc4c(cc3[C@@H](O[C@@H]3O[C@@H]5CO[C@@H](C)O[C@H]5[C@H](O)[C@H]3O)[C@H]3COC(=O)[C@H]23)OCO4)cc(OC)c1O | Caco-2 | cell growth or viability | MTS |  | 48 h | IC50 | 15.3 µM |
| CC(C)c1cc(C(=O)N2Cc3ccccc3C2)c(O)c2c1C(=O)CC2 | UMUC3 | cell growth or viability | ATP luminescence |  | 72 h | IC50 | 55.6 µM |
| COc1ccc(-c2ccc(-c3ccc(C(=N)N)nc3)s2)cc1Cl | TK-10 | cell growth or viability |  |  |  | GI50 | 1.9 µM |
| C=CC(=O)Nc1cccc(Nc2nc(Nc3ccc(OCCOC)cc3)ncc2F)c1 | U2932 | cell growth or viability |  |  | 48 h | GI50 | 4.3 µM |
| S=C([S][Au-][P+](CCCCCC[P+]([Au-][S]C(=S)n1cccn1)(c1ccccc1)c1ccccc1)(c1ccccc1)c1ccccc1)n1cccn1 | TK-10 | cell growth or viability |  |  |  | GI50 | 11 µM |
| Cc1nc2ccc(Br)cc2c(=O)n1/N=C/c1ccc(C(=O)O)cc1 | LoVo | cell growth or viability | LDH | 200 µg/mL | 24 h | viability | 61.9% |
| Cc1ccc2c(c1)C(=NNc1nc3ccccc3n(C)c1=O)C(=O)N2 | HT-29 | cell growth or viability |  | 30 µM |  | inhibition | 47.6% |
| CC(C)c1cc(C(=O)N2Cc3ccccc3C2)c(O)c2c1CCC2=O | UMUC3 | cell growth or viability | ATP luminescence |  | 72 h | IC50 | > 100 µM |
| CC(C)C[C@H](NC(=O)[C@H](Cc1ccccc1)NC(=O)c1cnccn1)B(O)O | NCI-H1581 | cell growth or viability | ATP luminescence |  |  | IC50 | 0.016 µM |
